# Measurements from ChEMBL document CHEMBL3352115, “Discovery of APD334: Design of a Clinical Stage Functional Antagonist of the Sphingosine-1-phosphate-1 Receptor” (ACS Med Chem Lett, 2014).
# The source made the active and inactive calls. No cut-off for these calls is given here.
# Tests used:
# [1] = Volume of distribution at steady state in dog at 1 mg/kg, iv; assay type: ADME, organism-based, Canis lupus familiaris; design: dose 1 mg/kg, route intravenous; conditions: in vivo, read-out: Vdss
# [2] = Drug level in Sprague-Dawley rat brain at 14.5 ug/hr/kg dosed as constant infusion measured after 48 hrs; assay type: ADME, organism-based; conditions: iv, read-out: Drug uptake
# Summary of the method: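 Male Sprague–Dawley rats given constant infusion at 14.5 μg/h/kg for 48 h; brain and plasma concentrations measured at 48 h.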
# Rhesus monkey [3] = test: Reduction in peripheral lymphocyte count in orally dosed monkey measured after 24 hrs; assay type: ADME, organism-based; conditions: Macaca mulatta
# [4] = Cmax in Sprague-Dawley rat at 300 mg/kg; assay type: ADME, organism-based; design: dose 300 mg/kg; conditions: in vivo
# Summary of the method: (§1)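 Sprague–Dawley rats dosed at 300 and 1000 mg/kg in a separate dose-proportionality exposure study; Cmax determined.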
# Cytochrome P450 2C9 = Cytochrome P450 2C9 (Homo sapiens, UniProt P11712); test: Inhibition of CYP2C9 (unknown origin); assay type: ADME
# Sequence of Cytochrome P450 2C9 (P11712 whole entry): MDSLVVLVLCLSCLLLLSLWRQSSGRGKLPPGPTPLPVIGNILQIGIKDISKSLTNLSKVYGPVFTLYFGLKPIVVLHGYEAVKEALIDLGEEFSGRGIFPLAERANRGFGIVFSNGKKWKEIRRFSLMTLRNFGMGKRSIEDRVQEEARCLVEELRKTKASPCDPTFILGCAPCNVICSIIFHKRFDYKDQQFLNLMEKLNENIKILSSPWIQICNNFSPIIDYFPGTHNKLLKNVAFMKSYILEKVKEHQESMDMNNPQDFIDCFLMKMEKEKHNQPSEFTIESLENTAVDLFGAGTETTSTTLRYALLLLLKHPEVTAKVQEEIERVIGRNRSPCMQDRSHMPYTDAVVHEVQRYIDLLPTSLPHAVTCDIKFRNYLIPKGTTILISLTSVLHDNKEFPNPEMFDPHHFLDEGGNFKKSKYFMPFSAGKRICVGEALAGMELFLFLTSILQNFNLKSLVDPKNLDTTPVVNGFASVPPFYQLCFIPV
# [5] = Tmax in monkey at 1 mg/kg, iv or 3 mg/kg, po; assay type: ADME, organism-based, Macaca mulatta; conditions: rhesus monkey, in vivo
# [6] = Elimination half life in rat at 1 mg/kg, po; assay type: ADME, organism-based; design: dose 1 mg/kg, route oral; conditions: in vivo, read-out: beta t1/2 (converted)
# Summary of the method: (§2)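 Preclinical iv/po PK; amorphous free acid dosed orally as a suspension in 0.5% methyl cellulose; clearance and Vss from intravenous administration.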
# [7] = biological target: Sphingosine-1-phosphate receptor 1 (Canis lupus familiaris) (UniProt W5VNF7); test: Agonist activity at dog S1P1 receptor assessed as cAMP accumulation by HTRF assay relative to S1P; assay type: functional
# Sequence of Sphingosine-1-phosphate receptor 1 (Canis lupus familiaris) (W5VNF7 as listed by the source): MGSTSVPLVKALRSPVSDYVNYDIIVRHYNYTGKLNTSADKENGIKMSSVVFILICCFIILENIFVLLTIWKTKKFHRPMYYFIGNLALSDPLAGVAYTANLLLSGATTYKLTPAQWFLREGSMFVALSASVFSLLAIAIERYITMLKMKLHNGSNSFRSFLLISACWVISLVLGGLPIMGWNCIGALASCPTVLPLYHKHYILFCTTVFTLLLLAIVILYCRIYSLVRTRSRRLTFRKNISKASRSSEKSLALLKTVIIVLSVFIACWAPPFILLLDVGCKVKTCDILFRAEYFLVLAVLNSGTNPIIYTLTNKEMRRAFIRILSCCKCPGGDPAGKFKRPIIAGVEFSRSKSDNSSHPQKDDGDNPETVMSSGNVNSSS
# Summary of the method: (§3)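 HTRF cyclase (cAMP) functional assay at S1P1 of each species; EC50 taken as mean of three or more replicates; efficacy given as % agonism relative to S1P.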
# [8] = biological target: Sphingosine 1-phosphate receptor 1 (Rattus norvegicus, UniProt P48303); test: Agonist activity at rat S1P1 receptor assessed as cAMP accumulation by HTRF assay; assay type: functional; summary of the method: as §3
# Sequence of Sphingosine 1-phosphate receptor 1 (Rattus norvegicus, UniProt P48303) (P48303 whole entry): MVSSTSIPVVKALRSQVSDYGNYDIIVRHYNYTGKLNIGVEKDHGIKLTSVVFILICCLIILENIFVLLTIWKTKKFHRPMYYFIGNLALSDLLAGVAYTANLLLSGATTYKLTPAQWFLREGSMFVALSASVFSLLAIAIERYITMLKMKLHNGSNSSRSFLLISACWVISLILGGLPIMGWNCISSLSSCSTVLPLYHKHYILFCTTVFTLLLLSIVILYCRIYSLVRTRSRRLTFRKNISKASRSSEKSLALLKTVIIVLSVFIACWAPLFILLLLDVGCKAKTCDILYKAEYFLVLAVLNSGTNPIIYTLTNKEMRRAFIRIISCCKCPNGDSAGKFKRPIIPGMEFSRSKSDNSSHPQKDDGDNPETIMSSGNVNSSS
# Canis familiaris [9] = test: Effect on pulse pressure in telemeterized dog up to 40 mg/kg; assay type: ADME, organism-based, Canis lupus familiaris; design: dose 40 mg/kg; conditions: in vivo
# Summary of the method: (§4)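 Telemeterized dogs dosed at levels up to 40 mg/kg; pulse pressure, heart rate, body temperature and ECG parameters monitored.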
# [10] = biological target: T1, Sphingosine 1-phosphate receptor 1 (Homo sapiens, UniProt P21453); test: Agonist activity at human S1P1 receptor assessed as cAMP accumulation by HTRF assay; assay type: functional; summary of the method: as §3
# T1 sequence (P21453 whole entry): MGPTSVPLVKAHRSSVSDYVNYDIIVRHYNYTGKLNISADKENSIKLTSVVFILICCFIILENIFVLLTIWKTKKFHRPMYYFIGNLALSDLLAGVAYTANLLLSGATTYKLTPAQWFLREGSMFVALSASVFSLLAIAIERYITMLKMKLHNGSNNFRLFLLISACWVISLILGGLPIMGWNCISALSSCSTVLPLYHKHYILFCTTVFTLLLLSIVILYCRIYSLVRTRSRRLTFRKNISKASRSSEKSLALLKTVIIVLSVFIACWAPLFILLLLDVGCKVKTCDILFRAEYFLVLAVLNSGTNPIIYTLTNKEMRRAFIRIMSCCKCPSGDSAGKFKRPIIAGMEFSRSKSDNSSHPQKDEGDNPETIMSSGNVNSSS
# Canis familiaris [11] = test: Effect on ECG parameters in telemeterized dog up to 40 mg/kg; assay type: ADME, organism-based, Canis lupus familiaris; design: dose 40 mg/kg; conditions: in vivo; summary of the method: as §4
# [12] = Systemic clearance in rat at 1 mg/kg, iv; assay type: ADME, organism-based; design: dose 1 mg/kg, route intravenous; conditions: in vivo
# [13] = Tmax in dog at 1 mg/kg, iv or 3 mg/kg, po; assay type: ADME, organism-based, Canis lupus familiaris; conditions: in vivo
# [14] = biological target: T1, Sphingosine 1-phosphate receptor 1; test: Agonist activity at human S1P1 receptor assessed as cAMP accumulation by HTRF assay relative to S1P; assay type: functional; summary of the method: as §3
# Canis familiaris [15] = test: Effect on heart rate in telemeterized dog up to 40 mg/kg; assay type: ADME, organism-based, Canis lupus familiaris; design: dose 40 mg/kg; conditions: in vivo; summary of the method: as §4
# Rattus norvegicus [16] = test: Reduction in ankle diameter in Lewis rat collagen-induced arthritis model at 1 mg/kg, po qd measured on day 17 (reference value: +/- inches); assay type: functional
# Summary of the method: (§5)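 Female Lewis rats with collagen-induced arthritis, prophylactic daily oral dosing; ankle diameter (inches) and body weight recorded at day 17 end point; mean ± SEM.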
# [17] = Half life in monkey liver microsomes; assay type: ADME, Macaca mulatta; conditions: rhesus monkey
# Summary of the method: (§6)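 Stability on incubation with liver microsomes of each species; half-life reported.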
# [18] = Elimination half life in dog at 3 mg/kg, po; assay type: ADME, organism-based, Canis lupus familiaris; design: dose 3 mg/kg, route oral; conditions: in vivo, read-out: beta t1/2 (converted); summary of the method: as §2
# [19] = Oral bioavailability in dog at 3 mg/kg; assay type: ADME, organism-based, Canis lupus familiaris; conditions: in vivo
# [20] = biological target: Sphingosine 1-phosphate receptor 1 (Mus musculus) (UniProt O08530); test: Agonist activity at mouse S1P1 receptor assessed as cAMP accumulation by HTRF assay relative to S1P; assay type: functional; summary of the method: as §3
# Sequence of Sphingosine 1-phosphate receptor 1 (Mus musculus) (O08530 whole entry): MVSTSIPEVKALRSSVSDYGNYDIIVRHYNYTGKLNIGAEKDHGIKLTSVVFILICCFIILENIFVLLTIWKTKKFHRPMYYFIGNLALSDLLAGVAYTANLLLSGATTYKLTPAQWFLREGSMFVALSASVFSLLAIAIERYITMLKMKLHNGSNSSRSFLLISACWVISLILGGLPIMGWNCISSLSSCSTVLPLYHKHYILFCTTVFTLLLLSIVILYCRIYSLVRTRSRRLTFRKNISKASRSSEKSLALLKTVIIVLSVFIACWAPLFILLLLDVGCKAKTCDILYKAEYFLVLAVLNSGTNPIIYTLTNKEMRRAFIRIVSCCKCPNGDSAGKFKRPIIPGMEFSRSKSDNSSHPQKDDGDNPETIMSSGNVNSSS
# Rattus norvegicus [21] = test: Toxicity in Sprague-Dawley rat assessed as mortality at 1000 mg/kg during 14 day repeat dose study; assay type: organism-based; design: dose 1000 mg/kg; conditions: in vivo, 336 h
# Summary of the method: (§7)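 14-day repeat-dose rat toxicity study with dose groups of 30, 100, 300 and 1000 mg/kg; animals monitored for tolerability, mortality and CNS clinical signs.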
# [22] = biological target: Sphingosine 1-phosphate receptor 1 (Macaca mulatta, UniProt H9EUW9); test: Agonist activity at monkey S1P1 receptor assessed as cAMP accumulation by HTRF assay; assay type: functional; summary of the method: as §3
# Sequence of Sphingosine 1-phosphate receptor 1 (Macaca mulatta, UniProt H9EUW9) (H9EUW9 whole entry): as the sequence (P21453 whole entry) above, with P3S, H12L, I37T, K41R, S189P, I241M, E365D counted along it
# [23] = Cmax in monkey at 1 mg/kg, iv or 3 mg/kg, po; assay type: ADME, organism-based, Macaca mulatta; conditions: rhesus monkey, in vivo; summary of the method: as §2
# [24] = Cmax in rat at 1 mg/kg, iv or 1 mg/kg, po; assay type: ADME, organism-based; conditions: in vivo
# Rhesus monkey [25] = test: Systemic clearance in monkey at 1 mg/kg, iv relative to liver blood flow; assay type: ADME, organism-based, Macaca mulatta; design: dose 1 mg/kg, route intravenous; conditions: in vivo
# [26] = Half life in dog liver microsomes; assay type: ADME, Canis lupus familiaris; summary of the method: as §6
# [27] = Half life in rat liver microsomes; assay type: ADME; summary of the method: as §6
# Rattus norvegicus [28] = test: Systemic clearance in rat at 1 mg/kg, iv relative to liver blood flow; assay type: ADME, organism-based; design: dose 1 mg/kg, route intravenous; conditions: in vivo
# Rattus norvegicus [29] = test: Toxicity in Sprague-Dawley rat assessed as induction of CNS clinical changes at 1000 mg/kg during 14 day repeat dose study; assay type: organism-based, Central nervous system; design: dose 1000 mg/kg; conditions: in vivo, 336 h; summary of the method: as §7
# Mus musculus [30] = test: Prevention of onset and severity of disease in C57Bl/6 mouse experimental autoimmune encephalomyelitis model of multiple sclerosis at 0.3 to 3 mg/kg dosed once daily beginning on day 3 and continued to day 25; assay type: functional, organism-based
# Summary of the method: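 Female C57Bl/6 mice immunized with MOG35–55 as autoantigen; oral dosing once daily from day 3 to day 25 in 0.5% methylcellulose vehicle; clinical scores followed beyond end of dosing.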
# [31] = biological target: Sphingosine 1-phosphate receptor 1 (Rattus norvegicus) (UniProt P48303); test: Agonist activity at rat S1P1 receptor assessed as cAMP accumulation by HTRF assay relative to S1P; assay type: functional; summary of the method: as §3
# Sequence of Sphingosine 1-phosphate receptor 1 (Rattus norvegicus) (P48303 whole entry): as the sequence (P48303 whole entry) above
# [32] = Oral bioavailability in rat at 1 mg/kg; assay type: ADME, organism-based; conditions: in vivo
# [33] = Cmax in Sprague-Dawley rat at 1000 mg/kg; assay type: ADME, organism-based; design: dose 1000 mg/kg; conditions: in vivo; summary of the method: as §1
# Rattus norvegicus [34] = test: Reduction in ankle diameter in Lewis rat collagen-induced arthritis model at 3 mg/kg, po qd measured on day 17 (reference value: +/- inches); assay type: functional; summary of the method: as §5
# [35] = Systemic clearance in mouse at 1 mg/kg, iv; assay type: ADME, organism-based; design: dose 1 mg/kg, route intravenous; conditions: in vivo
# [36] = Oral bioavailability in rat; assay type: ADME, organism-based; conditions: in vivo
# [37] = Cmax in mouse at 1 mg/kg, iv or 1 mg/kg, po; assay type: ADME, organism-based; conditions: in vivo; summary of the method: as §2
# [38] = Cmax in dog at 1 mg/kg, iv or 3 mg/kg, po; assay type: ADME, organism-based, Canis lupus familiaris; conditions: in vivo; summary of the method: as §2
# [39] = Half life in human liver microsomes; assay type: ADME; summary of the method: as §6
# [40] = Volume of distribution at steady state in rat at 1 mg/kg, iv; assay type: ADME, organism-based; design: dose 1 mg/kg, route intravenous; conditions: in vivo, read-out: Vdss
# Mus musculus [41] = test: Reduction in lymphocyte infiltration in C57Bl/6 mouse experimental autoimmune encephalomyelitis model of multiple sclerosis at 3 mg/kg dosed once daily beginning on day 18 and continued to day 37 by immunofluorescent staining method; assay type: functional, organism-based; design: dose 3 mg/kg
# Summary of the method: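 Therapeutic EAE in female C57Bl/6 mice, dosing from day 18; spinal cord and brain collected day 37; cerebellum sections immunostained for CD45 and CD3 with DAPI counterstain; inflammatory foci and infiltrating lymphocytes assessed.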
# [42] = Ratio of plasma concentration in Sprague-Dawley rat at 14.5 ug/hr/kg dosed as constant infusion to IC50 for reduction in peripheral lymphocyte count in orally dosed rat; assay type: ADME, organism-based; conditions: in vivo, po
# Summary of the method: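 Male Sprague–Dawley rats received a 48 h constant infusion at 14.5 μg/h/kg, and plasma drug concentration was taken at the 48 h time point. […] The ratio is the 48 h plasma concentration divided by that IC50.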
smiles,measurement,setting,value
O=C(O)C[C@H]1CCc2c1[nH]c1ccc(OCc3ccc(C4CCCC4)c(C(F)(F)F)c3)cc21 [ETRASIMOD],Vd,[1],0.609 L/kg
same,concentration at 48 h,[2],0.21 µM
same,IC50,Rhesus monkey [3],98 nM
same,Cmax,[4],136 µM
same,IC50,Cytochrome P450 2C9,> 50000 nM
same,Tmax,[5],3.33 h
same,half-life,[6],9.64 h
same,Emax,[7],87%
same,EC50,[8],0.32 nM
same,Activity,Canis familiaris [9],Non-toxic
same,EC50,[10],0.04 nM
same,Activity,Canis familiaris [11],Non-toxic
same,clearance,[12],2.42 mL/min/kg
same,Tmax,[13],7.33 h
same,Emax,[14],102%
same,Activity,Canis familiaris [15],Non-toxic
same,Activity,Rattus norvegicus [16],0.2803 inches
same,half-life,[17],> 1 h
same,half-life,[18],28.8 h
same,bioavailability,[19],73.2%
same,Emax,[20],95%
same,Activity,Rattus norvegicus [21],Toxic
same,EC50,[22],0.32 nM
same,Cmax,[23],2870 ng/mL
same,Cmax,[24],218 ng/mL
same,CL,Rhesus monkey [25],2.23%
same,half-life,[26],> 1 h
same,half-life,[27],> 1 h
same,CL,Rattus norvegicus [28],3.45%
same,Activity,Rattus norvegicus [29],Toxic
same,Activity,Mus musculus [30],Active
same,Emax,[31],99%
same,bioavailability,[32],54%
same,Cmax,[33],183 µM
same,Activity,Rattus norvegicus [34],0.269 inches
same,clearance,[35],1.83 mL/min/kg
same,bioavailability,[36],54%
same,Cmax,[37],780 ng/mL
same,Cmax,[38],3710 ng/mL
same,half-life,[39],> 1 h
same,Vd,[40],1.61 L/kg
same,Activity,Mus musculus [41],Active
same,Ratio,[42],2
